The text below walks through data of ChEMBL document CHEMBL3526123, “Hepatobiliary disposition of 17-OHPC and taurocholate in fetal human hepatocytes: a comparison with adult human hepatocytes” (Drug Metab Dispos, 2013).

Molecules are shown by their SMILES.

Series [1] deals with Hepatocyte. In words: Total drug uptake in sandwich-cultured human fetal hepatocytes assessed per mg protein at 1 uM after 20 mins in absence of rifampin by liquid scintillation counting method. The series is classed as ADME, cell-based. Put shortly: (§1)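 Sandwich-cultured hepatocytes received 1 µM radiolabeled test compound in HBSS at 37°C, with or without cyclosporine A, verapamil or rifampin. After an ice-cold wash, efflux was started with Ca2+/Mg2+-free HBSS for 20 min. Media and lysates were counted by liquid scintillation. Total uptake is expressed as pmol/mg protein (Bradford), mean ± S.D.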

Series [2] deals with Hepatocyte. In words: Total drug uptake in sandwich-cultured human adult hepatocytes assessed per mg protein at 1 uM after 20 mins in presence of verapamil by liquid scintillation counting method. In kind it is ADME, cell-based. Put shortly:
as §1

Series [3] deals with Hepatocyte. In words: Total drug uptake in sandwich-cultured human fetal hepatocytes assessed per mg protein at 1 uM after 20 mins in presence of rifampin by liquid scintillation counting method. The series is classed as ADME, cell-based. The gist of the method:
as §1

In series [4] the test system is Hepatocyte. In words: Total drug uptake in sandwich-cultured human adult hepatocytes assessed per mg protein at 1 uM after 20 mins in absence of cyclosporine A by liquid scintillation counting method. The series is classed as ADME, cell-based. The gist of the method: as §1
The test system of series [5] is Hepatocyte. In words: Total drug uptake in sandwich-cultured human adult hepatocytes assessed per mg protein at 1 uM after 20 mins in absence of verapamil by liquid scintillation counting method. The series is classed as ADME, cell-based. The gist of the method: as §1
The test system of series [6] is Hepatocyte. In words: Total drug uptake in sandwich-cultured human fetal hepatocytes assessed per mg protein at 1 uM after 20 mins in absence of cyclosporine A by liquid scintillation counting method. In kind it is ADME, cell-based. Put shortly: as §1
The subject of series [7] is Hepatocyte. In words: Total drug uptake in sandwich-cultured human fetal hepatocytes assessed per mg protein at 1 uM after 20 mins in presence of verapamil by liquid scintillation counting method. The series is classed as ADME, cell-based. Put shortly: as §1
In series [8] the test system is Hepatocyte. In words: Total drug uptake in sandwich-cultured human fetal hepatocytes assessed per mg protein at 1 uM after 20 mins in absence of verapamil by liquid scintillation counting method. In kind it is ADME, cell-based. Put shortly:
as §1

In series [9] the test system is Hepatocyte. In words: Total drug uptake in sandwich-cultured human adult hepatocytes assessed per mg protein at 1 uM after 20 mins in presence of cyclosporine A by liquid scintillation counting method. The series is classed as ADME, cell-based. Put shortly:
as §1

Series [10] deals with Hepatocyte. In words: Total drug uptake in sandwich-cultured human fetal hepatocytes assessed per mg protein at 1 uM after 20 mins in presence of cyclosporine A by liquid scintillation counting method. The series is classed as ADME, cell-based. The gist of the method:
as §1

The test system of series [11] is Hepatocyte. In words: Total drug uptake in sandwich-cultured human adult hepatocytes assessed per mg protein at 1 uM after 20 mins in presence of rifampin by liquid scintillation counting method. The series is classed as ADME, cell-based. The gist of the method:
as §1

In series [12] the test system is Hepatocyte. In words: Total drug uptake in sandwich-cultured human adult hepatocytes assessed per mg protein at 1 uM after 20 mins in absence of rifampin by liquid scintillation counting method. The series is classed as ADME, cell-based. The gist of the method:
as §1

For series [13], the system named is Hepatocyte. In words: Drug accumulation in sandwich-cultured human fetal hepatocytes assessed per mg protein under Ca2+/Mg2+ conditions. The series is classed as ADME, cell-based.
The test system of series [14] is Hepatocyte. In words: Drug excretion in sandwich-cultured human adult hepatocytes assessed as mean biliary index. In kind it is ADME, cell-based. The gist of the method:
(§2)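 Sandwich-cultured hepatocytes (Matrigel overlay, 0.233 mg/ml) were rinsed twice and equilibrated 10 min at 37°C in standard or Ca2+/Mg2+-free HBSS. 1 µM [3H]taurocholate or [3H]17-OHPC in standard HBSS was then added. Accumulation was measured by scintillation counting and normalized to Bradford protein. BEI = (accumulation with Ca/Mg − accumulation without)/accumulation with Ca/Mg × 100. Reported as mean ± S.D. across cultures.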

Series [15] concerns the target T1, Bile salt export pump (Homo sapiens, UniProt O95342). In words: Inhibition of ABCB11-mediated taurocholate efflux in sandwich-cultured human adult hepatocytes at 5 to 100 uM. In kind it is ADME, cell-based, Hepatocyte. Put shortly:
(§3)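 Sandwich-cultured hepatocytes (Matrigel overlay) were given 1 µM [3H]taurocholic acid in standard HBSS at 37°C, with or without increasing 17-OHPC or cyclosporine A (40 µM, positive control). Efflux was run in standard versus Ca2+/Mg2+-free HBSS, with inhibitor present. Canalicular efflux is the buffer difference, set to 100% in controls. Uptake was from scintillation counts normalized to Bradford protein. Triplicates; fetal n = 4, adult n = 6.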

Series [16] concerns Hepatocyte. In words: Drug excretion in sandwich-cultured human fetal hepatocytes assessed as mean biliary index. In kind it is ADME, cell-based. The gist of the method: as §2
Series [17] can be described thus: Cmax in adult human plasma. In kind it is ADME, cell-free.
Series [18] concerns Hepatocyte. In words: Drug accumulation in sandwich-cultured human adult hepatocytes assessed per mg protein under Ca2+/Mg2+ free conditions. The series is classed as ADME, cell-based.
Series [19] concerns Hepatocyte. In words: Drug uptake in sandwich-cultured human fetal hepatocytes at 1 uM after 20 mins in presence of cold media at 4 degC by liquid scintillation counting method. In kind it is ADME, cell-based.
Series [20] addresses T1, Bile salt export pump. In words: Inhibition of ABCB11-mediated taurocholate total uptake in sandwich-cultured human adult hepatocytes at >50 uM. In kind it is ADME, cell-based, Hepatocyte. The gist of the method:
as §3

The test system of series [21] is Hepatocyte. In words: Drug uptake in sandwich-cultured human adult hepatocytes at 1 uM after 20 mins in presence of cold media at 4 degC by liquid scintillation counting method. The series is classed as ADME, cell-based. The gist of the method: (§4)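 Sandwich-cultured hepatocytes were loaded for 20 min in standard HBSS containing 1 µM 17-OHPC and 1 µM TCA, at 37°C or at 4°C. Cells were washed ice-cold, and efflux was started with Ca2+/Mg2+-free HBSS at the matching temperature. Media and lysates were counted by liquid scintillation and normalized to protein. Triplicate treatments.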

The nature of series [22]: Cmax in human cord blood.
In series [23] the test system is Hepatocyte. In words: Drug uptake in sandwich-cultured human fetal hepatocytes at 1 uM after 20 mins in presence of warm media at 37 degC by liquid scintillation counting method. The series is classed as ADME, cell-based.
Series [24] concerns Hepatocyte. In words: Drug uptake in sandwich-cultured human adult hepatocytes at 1 uM after 20 mins in presence of warm media at 37 degC by liquid scintillation counting method. The series is classed as ADME, cell-based. Put shortly:
as §4

The test system of series [25] is Hepatocyte. In words: Drug accumulation in sandwich-cultured human adult hepatocytes assessed per mg protein under Ca2+/Mg2+ conditions. In kind it is ADME, cell-based.
For series [26], the target named is T1, Bile salt export pump. In words: Inhibition of ABCB11-mediated taurocholate efflux in sandwich-cultured human fetal hepatocytes at 0.5 to 10 uM. In kind it is ADME, cell-based, Hepatocyte. Put shortly:
as §3

Series [27] has as its system Hepatocyte. In words: Drug accumulation in sandwich-cultured human fetal hepatocytes assessed per mg protein under Ca2+/Mg2+ free conditions. The series is classed as ADME, cell-based.
The target in series [28] is T1, Bile salt export pump. In words: Inhibition of ABCB11-mediated taurocholate total uptake in sandwich-cultured human fetal hepatocytes at >0.5 uM. In kind it is ADME, cell-based, Hepatocyte. The gist of the method:
as §3

T1 sequence (O95342 whole entry): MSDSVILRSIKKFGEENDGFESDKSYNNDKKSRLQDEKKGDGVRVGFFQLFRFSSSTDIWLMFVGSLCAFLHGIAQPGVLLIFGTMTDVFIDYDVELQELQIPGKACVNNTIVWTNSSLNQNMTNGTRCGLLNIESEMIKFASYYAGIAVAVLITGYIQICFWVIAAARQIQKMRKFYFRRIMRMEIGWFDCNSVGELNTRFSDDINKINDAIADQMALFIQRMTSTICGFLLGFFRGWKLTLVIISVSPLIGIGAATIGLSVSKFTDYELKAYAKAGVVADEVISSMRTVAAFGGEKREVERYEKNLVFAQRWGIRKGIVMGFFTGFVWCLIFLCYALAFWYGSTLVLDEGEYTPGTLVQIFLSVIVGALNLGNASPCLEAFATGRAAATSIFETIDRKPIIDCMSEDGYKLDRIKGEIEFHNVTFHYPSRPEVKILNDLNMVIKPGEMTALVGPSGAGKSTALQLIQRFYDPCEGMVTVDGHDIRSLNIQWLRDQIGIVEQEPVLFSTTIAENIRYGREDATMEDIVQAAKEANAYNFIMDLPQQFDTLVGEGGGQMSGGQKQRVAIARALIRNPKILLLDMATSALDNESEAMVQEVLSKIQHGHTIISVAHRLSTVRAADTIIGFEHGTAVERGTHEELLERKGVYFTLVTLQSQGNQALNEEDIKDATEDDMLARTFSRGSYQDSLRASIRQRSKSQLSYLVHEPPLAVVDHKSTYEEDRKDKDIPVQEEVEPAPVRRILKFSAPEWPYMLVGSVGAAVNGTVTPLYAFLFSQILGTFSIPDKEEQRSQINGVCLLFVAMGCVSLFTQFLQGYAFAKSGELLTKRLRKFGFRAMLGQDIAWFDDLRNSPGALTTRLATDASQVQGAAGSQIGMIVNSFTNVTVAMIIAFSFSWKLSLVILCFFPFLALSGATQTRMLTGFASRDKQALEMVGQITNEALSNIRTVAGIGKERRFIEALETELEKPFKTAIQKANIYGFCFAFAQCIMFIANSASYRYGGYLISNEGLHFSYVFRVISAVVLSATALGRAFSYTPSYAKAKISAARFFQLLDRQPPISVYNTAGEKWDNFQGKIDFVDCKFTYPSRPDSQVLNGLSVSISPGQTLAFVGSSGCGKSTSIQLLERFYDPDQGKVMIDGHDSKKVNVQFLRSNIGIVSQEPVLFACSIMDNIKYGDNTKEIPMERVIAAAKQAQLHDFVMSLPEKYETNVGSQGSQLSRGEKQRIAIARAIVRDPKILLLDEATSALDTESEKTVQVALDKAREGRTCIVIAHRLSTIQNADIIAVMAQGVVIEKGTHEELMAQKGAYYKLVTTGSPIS

For `[3H]C1C2=CC(=O)C([3H])C([3H])[C@]2(C)[C@H]2CC[C@@]3(C)[C@@H](CC[C@]3(O[14C](=O)CCCCC)C(C)=O)[C@@H]2C1[3H]` (some centres undefined), the Drug uptake in series [1] came out at 267 pmol; in series [2], 347 pmol; in series [3], 241 pmol; in [4] it was 476 pmol; in [5], 341 pmol; in series [6], 284 pmol. The Drug uptake is reported as 281 pmol in [7]; 263 pmol in series [8]; 494 pmol in series [9]; 304 pmol in series [10]; 565 pmol in [11]; 611 pmol in series [12].

Regarding `CCCCCC(=O)O[C@]1(C(C)=O)CC[C@H]2[C@@H]3CCC4=CC(=O)CC[C@]4(C)[C@H]3CC[C@@]21C` [HYDROXYPROGESTERONE CAPROATE], the Drug uptake was 320 pmol in series [13]; 628 pmol in [18]; “Not Active” in [19]; “Not Active” in series [21]; “Active” in series [23]; “Active” in series [24]. In addition, the Drug uptake was 680 pmol in series [25] and 294 pmol in [27]. The Drug excretion in series [14] stood at 6.2%; in series [16] it was 7%. In addition, the “inhibition (INH)” value in [15], in [20], in [26] and in series [28] was “Active” throughout. Also, the results for the peak concentration (Cmax) in [17] and in [22] were 70 nM and 20 nM, respectively.

For `C[C@H](CCC(=O)NCCS(=O)(=O)O)[C@H]1CC[C@H]2[C@@H]3[C@H](O)C[C@@H]4C[C@H](O)CC[C@]4(C)[C@H]3C[C@H](O)[C@]12C` [TAUROCHOLIC ACID], the Drug uptake in [13] is listed as 34 pmol; in series [18], 21 pmol; in [19], “Not Active”; in series [23] it was “Active”; in series [25], 85 pmol; in [27] it was 23 pmol.
